Measurements from ChEMBL document CHEMBL2021796, “Synthesis and biological evaluation of a series of thieno-expanded tricyclic purine 2'-deoxy nucleoside analogues” (Bioorg Med Chem, 2012).

The compounds below were run on Vaccinia virus (assay: Antiviral activity against Vaccinia virus infected in HEL cells assessed as inhibition of virus-induced cytopathogenicity). Settings: Orthopoxvirus vaccinia.
Assay type: functional, organism-based
Summary of the method: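 Confluent HEL, Vero or HeLa monolayers were infected with 100 CCID50 of virus while exposed to fivefold serial dilutions of compound. Virus-induced cytopathicity was scored when it reached completion in untreated infected controls. The EC50 is the concentration that inhibits cytopathicity by 50%.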

| Compound | EC50 [µM] |
| --- | --- |
| Nc1nc2c(sc3ncn([C@H]4C[C@H](O)[C@@H](CO)O4)c32)c(=O)[nH]1 | > 100 |
| Nc1ncnc2c1sc1ncn([C@H]3C[C@H](O)[C@@H](CO)O3)c12 | > 20 |
| NC(=O)c1ncn([C@@H]2O[C@H](CO)[C@@H](O)[C@H]2O)n1 [RIBAVIRIN] | > 250 |
